Experimental findings from paper PMC2976041 (Biochemistry, 2010) are described below.

A value given as a limit tells only on which side of the number the result lay.

For the assay, the target named is T1, GFP-myo1e-tail (His6-GFP-myo1e-tail) (Homo sapiens, UniProt Q12965).
T1 sequence (Q12965 710-1108): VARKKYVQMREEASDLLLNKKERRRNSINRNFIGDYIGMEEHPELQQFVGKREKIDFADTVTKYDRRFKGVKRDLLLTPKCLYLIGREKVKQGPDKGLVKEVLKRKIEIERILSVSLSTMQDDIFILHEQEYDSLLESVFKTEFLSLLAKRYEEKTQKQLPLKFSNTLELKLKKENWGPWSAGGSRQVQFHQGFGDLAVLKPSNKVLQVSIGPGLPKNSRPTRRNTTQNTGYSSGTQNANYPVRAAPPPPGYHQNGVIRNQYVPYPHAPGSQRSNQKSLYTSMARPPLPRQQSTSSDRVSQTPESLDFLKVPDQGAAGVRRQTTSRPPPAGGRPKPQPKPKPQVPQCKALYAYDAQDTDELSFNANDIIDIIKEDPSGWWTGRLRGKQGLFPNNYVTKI
Kind of assay: LUV sedimentation, GFP fluorescence of supernatant. The class given is binding. The method in brief:
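His6-GFP-myo1e-tail co-expressed with calmodulin in Sf9 cells, purified on Ni-NTA then MonoS, and quantified by A488 (ε 55,000 M⁻¹cm⁻¹). 40 nM protein was mixed with sucrose-loaded 100-nm LUVs (e.g., DOPC with 2% phosphoinositide) in HNa100 (10 mM HEPES pH 7.0, 100 mM NaCl, 1 mM EGTA, 1 mM DTT) with 1 µM calmodulin and 0.25 mg/ml GST. Spun 150,000 × g, 30 min, 25°C; supernatant GFP fluorescence read. Hyperbolic fit gave K_eff versus total lipid.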
In the case of `CCCCCCCC/C=C\CCCCCCCC(=O)OC[C@H](COP(=O)(O)OC[C@H](N)C(=O)O)OC(=O)CCCCCCC/C=C\CCCCCCCC` [80% DOPS, 1,2-dioleoyl-sn-glycero-3-phospho-L-serine], the Kd worked out at 0.51 ± 0.1 µM.

In turn, `CCCCCCCC/C=C\CCCCCCCC(=O)OC[C@H](COP(=O)(O)O[C@H]1[C@H](O)[C@@H](OP(=O)(O)O)[C@H](OP(=O)(O)O)[C@@H](OP(=O)(O)O)[C@H]1O)OC(=O)CCCCCCC/C=C\CCCCCCCC` [2% 18:1 PtdIns(3,4,5)P3, 1,2-dioleoyl-sn-glycerol-3-phospho-(1’-myo-inositol-3’,4’,5’-trisphosphate)] returned a dissociation constant Kd of 3.2 ± 0.4 µM. In the case of `CCCCCCCC/C=C\CCCCCCCC(=O)OC[C@H](COP(=O)(O)O[C@@H]1[C@H](O)[C@H](OP(=O)(O)O)[C@@H](O)[C@H](OP(=O)(O)O)[C@H]1O)OC(=O)CCCCCCC/C=C\CCCCCCCC` [2% 18:1 PtdIns(3,5)P2, 1,2-dioleoyl-sn-glycerol-3-phospho-(1’-myo-inositol-3’,5’-bisphosphate)] it was 13 ± 2.1 µM. Compound `CCCCCCCC/C=C\CCCCCCCC(=O)OC[C@H](COP(=O)([O-])OCC[N+](C)(C)C)OC(=O)CCCCCCC/C=C\CCCCCCCC` [100% DOPC, 1,2-dioleoyl-sn-glycero-3-phosphocholine] came in with a dissociation constant Kd above 400 µM.

As a reminder, the Kd is the free concentration of one partner at which half of the binding sites on the other are occupied at equilibrium, for simple one-to-one binding. Lower therefore signals tighter binding.
